According to PMC6045484 (ACS Omega, 2018):
Converted amounts (≈) assume the structure as drawn. “Also recorded” adds a separate entry of the source.

What was measured:
[1] = test system: P. falciparum (D6); experiment: in vitro antimalarial activity, plasmodial LDH; format: cell-based, Plasmodium falciparum; details: Plasmodium falciparum, D6, 72 h, read-out: P. falciparum (D6) IC50
[2] = test system: P. falciparum (W2); experiment: in vitro antimalarial activity, plasmodial LDH; format: cell-based, Plasmodium falciparum; details: Plasmodium falciparum, W2, 72 h, read-out: P. falciparum (W2) IC50, CQ-resistant W2 strain, 72 h
In short: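 P. falciparum-infected erythrocytes (2% parasitemia, 2% hematocrit) in RPMI 1640 with 10% human serum and 60 μg/mL amikacin. Exposed to test compound dilutions for 72 h at 37 °C under 90% N2/5% O2/5% CO2. LDH measured with Malstat reagent (30 min, room temperature), then NBT/PES for 1 h in the dark, stopped with 5% acetic acid, read at 650 nm. IC50 from dose-response curves.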

[3] = test system: SK-MEL, KB, BT-549, SK-OV-3, VERO and LLC-PK1 cells; experiment: cytotoxicity, neutral red uptake assay; format: cell-based, mammalian; details: highest test concentration 4760 ng/mL
In short: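 Cells seeded at 25 000/well and allowed 24 h to reach confluence. Test compound was then added and incubated 48 h. Viable cells were counted by a modified neutral red uptake method. The panel was four human cancer lines and two noncancerous mammalian kidney lines. Doxorubicin served as positive control and DMSO as negative control.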

[4] = test system: P. berghei (sensitive strain); experiment: blood-schizontocidal activity against P. berghei infection in mice; format: in vivo, Plasmodium berghei; details: Swiss mice
In short: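 Swiss mice of either sex (about 15–20 g, same age), six per group, inoculated intraperitoneally on day 0 with 1 × 10^7 infected erythrocytes from a donor mouse. Oral test compound at 100, 50, 25 or 10 mg/kg, CQ diphosphate (10 mg/kg/day × 4) or vehicle started 4 h later, on D0 to D+3. Giemsa tail-blood smears on D+4 and D+7. Curative: parasites eliminated, no relapse, all mice surviving to D+60.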

[5] = test system: C. albicans ATCC90028; experiment: in vitro antifungal activity; format: cell-based, Candida albicans; details: Candida albicans; for IC50: ATCC90028, read-out: C. albicans IC50; for MFC: ATCC90028, read-out: C. albicans MFC; for MIC: ATCC90028, read-out: C. albicans MIC
In short: (§1)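 Modified NCCLS broth method in Sabouraud dextrose. Inoculum set by OD630 to 1.5 × 10^3 CFU/mL. Test compound serially diluted in 20% DMSO/saline, duplicate wells, up to 20 μg/mL. Incubated 70–74 h at 35 °C; 530 nm read before and after. IC50 is 50% growth inhibition; MIC is no detectable growth. MFC from clear wells subcultured on agar. Amphotericin B control.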

[6] = test system: C. neoformans ATCC90113; experiment: in vitro antifungal activity; format: cell-based, Cryptococcus neoformans; details: Cryptococcus neoformans; for IC50: ATCC90113, read-out: C. neoformans IC50; for MFC: ATCC90113, read-out: C. neoformans MFC; for MIC: ATCC90113, read-out: C. neoformans MIC
In short: as §1

[7] = test system: A. fumigatus ATCC 90906; experiment: in vitro antifungal activity; format: cell-based, Aspergillus fumigatus; details: Aspergillus fumigatus; for IC50: ATCC90906, read-out: A. fumigatus IC50; for MFC: ATCC90906, read-out: A. fumigatus MFC; for MIC: ATCC90906, read-out: A. fumigatus MIC
In short: as §1

[8] = test system: SA (ATCC29213); experiment: in vitro antibacterial activity; format: cell-based; details: Staphylococcus aureus; for IC50: ATCC29213, read-out: IC50 (concentration that affords 50% growth inhibition), SA; for MBC: ATCC29213, read-out: MBC (minimum bactericidal concentration), SA; for MIC: ATCC29213, read-out: MIC, SA
In short: (§2)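 Test compound serially diluted in 20% DMSO/saline and plated in duplicate, up to 20 μg/mL. Inoculum in cation-adjusted Mueller–Hinton broth, pH 7.3, set by OD630 to 5 × 10^5 CFU/mL. Incubated 16–20 h at 35 °C; 530 nm read before and after. IC50 is 50% growth inhibition; MIC is no detectable growth. MBC from clear wells subcultured on agar. Ciprofloxacin control.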

[9] = test system: MRSA (ATCC33591); experiment: in vitro antibacterial activity; format: cell-based, methicillin-resistant Staphylococcus aureus; details: Staphylococcus aureus, ATCC33591|MRSA, read-out: MIC, MRSA
In short: as §2

[10] = test system: M. intracellulare (ATCC23068); experiment: in vitro antibacterial activity, modified alamarBlue procedure; format: cell-based, Mycobacterium intracellulare; details: Mycobacterium intracellulare; for IC50: ATCC23068, read-out: IC50 (concentration that affords 50% growth inhibition), M. intracellulare; for MBC: ATCC23068, read-out: MBC (minimum bactericidal concentration), M. intracellulare; for MIC: ATCC23068, read-out: MIC, M. intracellulare
In short: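 Modified alamarBlue microplate method. Test compound serially diluted in 20% DMSO/saline, duplicate wells, up to 20 μg/mL. Inoculum 2.0 × 10^6 CFU/mL in Middlebrook 7H9 with OADC, pH 7.3, containing 5% alamarBlue. Incubated 70–74 h at 37 °C, 10% CO2; fluorescence 544ex/590em read before and after. MIC: no blue-to-pink change. MBC by subculturing blue wells on agar. Ciprofloxacin control.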

[11] = test system: L. donovani promastigotes; experiment: in vitro antileishmanial activity, alamarBlue assay; format: cell-based, Leishmania donovani; details: Leishmania donovani, 48 h; for IC50: read-out: L. donovani IC50, promastigotes, 48 h; for IC90: read-out: L. donovani IC90, promastigotes, 48 h

Row | Compound | IC50 [1] [µg/mL] | IC50 [2] [µg/mL] | cytotoxicity CTX [3] | P. berghei blood-schizontocidal activity (mice cured/treated) ([4]; 25 mg/kg/day × 4, oral) | IC50 [5] [µg/mL] | MFC [5] [µg/mL] | MIC [5] [µg/mL] | IC50 [6] [µg/mL] | MFC [6] [µg/mL] | MIC [6] [µg/mL] | IC50 [7] [µg/mL] | MFC [7] [µg/mL] | MIC [7] [µg/mL] | IC50 [8] [µg/mL] | MBC [8] [µg/mL] | MIC [8] [µg/mL] | MIC [9] [µg/mL] | IC50 [10] [µg/mL] | MBC [10] [µg/mL] | MIC [10] [µg/mL] | also measured
1 | CCCCCOc1c(OC)cc(NC(C)CCCNC(=O)C(N)CCCCN)c2nc(C(C)(C)C)ccc12 (stereo not drawn) [compound 92, 2,6-Diamino-N-(4-(2-tert-butyl-6-methoxy-5-(pentyloxy)quinolin-8-ylamino)-pentyl)hexanamide] | 0.11 (≈ 0.208 µM) | 0.052 (≈ 0.0982 µM) | NC (NC, not cytotoxic up to 4760 ng/mL (4.76 μg/mL)) | inactive (0/6) | > 20 | > 20 | > 20 | 10.9 (≈ 20.5 µM) | > 20 | > 20 | > 20 | > 20 | > 20 | > 20 | > 20 | > 20 | > 20 | > 20 | > 20 | > 20 | P. berghei blood-schizontocidal activity (mice cured/treated) ([4]; 50 mg/kg/day × 4, oral): suppressive activity; also recorded: active (4/6); P. berghei blood-schizontocidal activity (mice cured/treated) ([4]; 100 mg/kg/day × 4, oral): 100% cure and curative (6/6)
2 | CCCCCCOc1c(OC)cc(NC(C)CCCNC(=O)C(N)CCCCN)c2nc(C(C)(C)C)ccc12 (stereo not drawn) [compound 99, 2,6-Diamino-N-(4-(2-tert-butyl-5-(hexyloxy)-6-methoxyquinolin-8-ylamino)-pentyl)hexanamide] | 0.09 (≈ 0.166 µM) | 0.036 (≈ 0.0662 µM) | NC (NC, not cytotoxic up to 4760 ng/mL (4.76 μg/mL)) | inactive (0/6) | > 20 | > 20 | > 20 | 18.6 (≈ 34.3 µM) | > 20 | > 20 | > 20 | > 20 | > 20 | > 20 | > 20 | > 20 | > 20 | > 20 | > 20 | > 20 | P. berghei blood-schizontocidal activity (mice cured/treated) ([4]; 50 mg/kg/day × 4, oral): suppressive activity; also recorded: active (3/6); P. berghei blood-schizontocidal activity (mice cured/treated) ([4]; 100 mg/kg/day × 4, oral): 100% cure and curative (6/6)
3 | CCCCCCCOc1c(OC)cc(NC(C)CCCNC(=O)C(N)CCCNC(=N)N)c2nc(C(C)(C)C)ccc12 (stereo not drawn) [compound 111, 2-Amino-N-(4-(2-tert-butyl-5-(heptyloxy)-6-methoxyquinolin-8-ylamino)pentyl)-5-guanidinopentanamide] | 0.39 (≈ 0.666 µM) | 0.24 (≈ 0.41 µM) | NC (NC, not cytotoxic up to 4760 ng/mL (4.76 μg/mL)) | inactive (0/6) | > 20 | > 20 | > 20 | 13.2 (≈ 22.6 µM) | > 20 | > 20 | > 20 | > 20 | > 20 | > 20 | > 20 | > 20 | > 20 | > 20 | > 20 | > 20 | P. berghei blood-schizontocidal activity (mice cured/treated) ([4]; 50 mg/kg/day × 4, oral): 100% cure and curative (6/6); P. berghei blood-schizontocidal activity (mice cured/treated) ([4]; 100 mg/kg/day × 4, oral): 100% cure and curative (6/6)
4 | CCCCCCCCOc1c(OC)cc(NC(C)CCCNC(=O)C(N)Cc2cc3ccccc3[nH]2)c2nc(C(C)(C)C)ccc12 (stereo not drawn) [compound 122, 2-Amino-N-(4-(2-tert-butyl-6-methoxy-5-(octyloxy)quinolin-8-ylamino)pentyl)-3-(1H-indol-2-yl)propanamide] | > 4.76 | > 4.76 | NC (NC, not cytotoxic up to 4760 ng/mL (4.76 μg/mL)) |  | > 20 | > 20 | > 20 | 6.8 (≈ 10.8 µM) | > 20 | 20 (≈ 31.8 µM) | > 20 | > 20 | > 20 | 12 (≈ 19 µM) | > 20 | 20 (≈ 31.8 µM) | 20 (≈ 31.8 µM) | > 20 | > 20 | > 20 | IC50 [11]: 9.32 µg/mL (≈ 14.8 µM); IC90 [11]: 25.7 µg/mL (≈ 40.8 µM)
5 | CCCCCCCCOc1c(OC)cc(NC(C)CCCNC(=O)C2CCCN2)c2nc(C(C)(C)C)ccc12 (stereo not drawn) [compound 123, N-(4-(2-tert-Butyl-6-methoxy-5-(octyloxy)quinolin-8-ylamino)pentyl)pyrrolidine-2-carboxamide] | > 4.76 | > 4.76 | NC (NC, not cytotoxic up to 4760 ng/mL (4.76 μg/mL)) |  | > 20 | > 20 | > 20 | 2.89 (≈ 5.34 µM) | 5 (≈ 9.25 µM) | 5 (≈ 9.25 µM) | > 20 | > 20 | > 20 | 10.4 (≈ 19.3 µM) | 20 (≈ 37 µM) | 20 (≈ 37 µM) | 10 (≈ 18.5 µM) | > 20 | > 20 | > 20 | IC50 [11]: 12.4 µg/mL (≈ 22.9 µM); IC90 [11]: 38.4 µg/mL (≈ 71 µM)
